Measured values collected from several papers.
Target: Beta-1 adrenergic receptor (ADRB1, Homo sapiens, UniProt P08588)

| Structure (SMILES) | effect on | technique | concentration | quantity | value |
| --- | --- | --- | --- | --- | --- |
| COCc1c(-c2cc3cc(C)cc(OC)c3s2)c2c(N)ncnn2c1CN1CCNC(=O)C1 | ligand displacement | radioligand | 10 µM | inhibition | 2% |
| c1ccc(C(NCCNC(c2ccccc2)c2ccccc2)c2ccccc2)cc1 | cell-free assay |  | 10 µM | inhibition | 31% |
| CN(CCN1CCC(OC(=O)Nc2ccccc2-c2ccccc2)CC1)C(=O)c1ccc(CN2CCC(C(N)=O)CC2)cc1 | ligand displacement | radioligand | 1 µM | inhibition | 14% |
| CC(C)N1CCC[C@H]1CNC(=O)c1cn(C2CCCC2)c(=O)c2c1c1ccccc1n2C | ligand displacement | radioligand | 10 µM | inhibition | 24% |
| Cn1cncc1[C@@](O)(COc1ccc(C#N)cc1-c1ccc(OC(F)(F)F)cc1)c1ccc(C#N)cc1 | ligand displacement |  | 10 µM | inhibition | -16.5% |
| Clc1ccc2c(C3CCN(CCc4c[nH]c5ccccc45)CC3)c[nH]c2c1 | ligand displacement | radioligand | 10 µM | inhibition | 84% |
| Nc1ncc(-c2nc(N3CCOCC3)nc(N3CCOCC3)n2)c(C(F)F)n1 | cell-free assay | radioligand | 10 µM | remaining signal | 93.2% |
| Cc1c(N2CCNCC2)nc2ccc(Br)cc2c1C(=O)NC[C@H](CCC(=O)O)c1ccccc1Cl | ligand displacement |  | 10 µM | inhibition | 12.6% |
| O=C(Nc1cccnn1)N1CCN([C@@H]2CCOc3cc(C(F)(F)F)ccc32)CC1 | cell-free assay |  | 20 µM | inhibition | 27% |
| C[C@H](C(=O)N[C@H]1COc2ccccc2[C@@H]1S(C)(=O)=O)c1ccc(F)cc1 | cell-free assay |  | 10 µM | inhibition | 3% |
| COc1ccc(S(=O)(=O)N2CCCCC2)cc1C | ligand displacement | radioligand | 10 µM | inhibition | < 30% |
